# ABCB6 inh MLPCN = inhibitors of human ABC transporter ABCB6; fluorescence ratio to DMSO, % at 10 µM; Q9NP58; K562-ABCB6 porphyrin accumulation, flow cytometry, 1 h; hits give low values; AID 602162; actives 0.19% (n = 360,000);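 active = fluorescence ratio to DMSO below 75%, the collection mean minus 3 SD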;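 note: signal is porphyrin accumulated inside mitochondria; 100% equals median channel fluorescence of DMSO control wells; lower ratio means ABCB6 inhibition with less porphyrin fluorescence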
# STAT3 activator = activators of IL-6 induced STAT3 signaling; U3A cells, IL-6 STAT3-luciferase reporter, luminescence; 100% = signal with IL-6 EC80 alone; activation (% of control), % at 5.6 µM; actives 0.91% (n = 190,000); AID 871;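 active = activation above the screen-wide mean of compound activation plus 3 SD, cut at about 130% in these data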;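 note: 0% = background luminescence of wells with medium and substrate only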
#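 Test system: human U3A cells carrying STAT3-luciferase construct; control set: IL-6-only wells as 100% reference; timing: compound pre-incubation 1 h before IL-6, then 6 h stimulation at 37 °C; also added: IL-6 stimulus at 33 ng/mL final; evaluation: % activation versus median of IL-6-stimulated wells; detection: reporter luminescence signal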
# FXN GAA850 act = frataxin GAA850 promoter activation; HEK293 lucGAA850 FXN promoter luciferase reporter, 24 h; percent of 10 µM SAHA response; activation, % at 6 µM; actives 0.56% (n = 360,000);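 active = activation above the average of all compounds screened plus 3 SD, cutoff fixed separately per campaign, cut at about 7.5% in these data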;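 note: 0% = DMSO wells and 100% = 10 µM SAHA wells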
# AHR act = activates the human aryl hydrocarbon receptor; AHR-responsive luciferase reporter cells, luminescence; activation, % at 5 µM; actives 2.5% (n = 320,000); AID 2796; in the data active = activation above about 47%;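 note: 0% = vehicle wells and 100% = reference agonist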
# Target sequence (P35869 whole entry, looked up): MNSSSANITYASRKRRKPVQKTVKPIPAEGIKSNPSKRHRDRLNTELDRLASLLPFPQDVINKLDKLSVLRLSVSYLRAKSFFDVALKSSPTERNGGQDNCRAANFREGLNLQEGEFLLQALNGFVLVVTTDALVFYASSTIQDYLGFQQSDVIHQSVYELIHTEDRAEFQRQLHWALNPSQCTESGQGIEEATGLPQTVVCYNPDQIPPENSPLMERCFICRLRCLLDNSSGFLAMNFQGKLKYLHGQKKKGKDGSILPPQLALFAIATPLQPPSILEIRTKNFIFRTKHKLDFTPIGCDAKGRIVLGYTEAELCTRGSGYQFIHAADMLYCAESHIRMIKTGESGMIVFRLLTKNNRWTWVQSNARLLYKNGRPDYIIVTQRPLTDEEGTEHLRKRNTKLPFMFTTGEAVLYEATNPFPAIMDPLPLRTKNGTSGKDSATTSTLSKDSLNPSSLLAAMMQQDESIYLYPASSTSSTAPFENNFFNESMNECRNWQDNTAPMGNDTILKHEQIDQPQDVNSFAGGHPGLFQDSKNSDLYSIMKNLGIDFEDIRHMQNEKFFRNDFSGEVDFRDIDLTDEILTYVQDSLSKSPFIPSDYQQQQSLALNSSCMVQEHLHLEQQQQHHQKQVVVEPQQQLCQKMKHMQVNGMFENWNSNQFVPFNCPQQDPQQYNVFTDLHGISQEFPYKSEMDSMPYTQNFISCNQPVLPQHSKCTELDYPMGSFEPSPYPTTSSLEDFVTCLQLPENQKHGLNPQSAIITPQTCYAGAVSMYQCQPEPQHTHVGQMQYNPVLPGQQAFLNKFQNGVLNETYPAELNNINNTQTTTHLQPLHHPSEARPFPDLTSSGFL
# AHR act confirm = confirmation of human aryl hydrocarbon receptor activators | actives 87% (n = 2,300) | shares compounds with AHR act | activation, % at 9 µM | human cells, AHR-responsive luciferase reporter, luminescence; in the data active = activation above about 49%;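 note: HepG2 hepatoma cells carrying a DRE-driven firefly luciferase reporter; 0% = vehicle wells and 100% = reference agonist wells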
# PXR act counter = activates human PXR in AHR activator counter-screen; shares compounds with AHR act; AID 434939; actives 88% (n = 2,300); cell-based PXR reporter, luciferase luminescence; activation, % at 11.6 µM; in the data active = activation above about 11%;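 note: human hepatoma DPX-2 cells expressing full-length human PXR; 0% = DMSO and 100% = reference agonist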
# Starred values were filed as active, the others as inactive; x = no result shown. The list is not random: actives were taken first. Their share in the collection is about 3.3%.
SMILES,ABCB6 inh MLPCN,STAT3 activator,FXN GAA850 act,AHR act,AHR act confirm,PXR act counter
COc1ccc(OC)c(Nc2c3ccccc3nc3ccccc23)c1,89,x,-4,1,x,x
O=c1c2ccccc2cnn1-c1ccc(Cl)cc1,101,106,7,133*,117*,47*
c1csc(-c2nc3c4ccccc4c4ccccc4c3[nH]2)c1,103,93,0,112*,96*,25*
Cc1cccc2c(=O)c(C(=O)NCCc3ccccc3)c[nH]c12,88,x,2,20,x,x
C/C=C(\C)CN1CCCC(N(C)CCc2ccc(OC)c(OC)c2)C1 (stereo not drawn),101,x,1,0,x,x
COc1ccccc1N(CC(=O)Nc1ccc2c(c1)OCO2)S(=O)(=O)c1ccccc1,98,113,-3,98*,97*,187*
COc1cccc(C(=O)N/N=C/c2cn[nH]c2-c2ccc(OC)cc2OC)c1,106,102,1,32,x,x
COc1cc(/C=N/NC(=S)NC2CC3CCC2C3)ccc1O (stereo not drawn),95,x,3,6,x,x
O=c1oc2ccccc2cc1-c1csc(NN=C2CCCCC2)n1,94,92,1,5,x,x
CS(=O)(=O)c1ncc(Cl)c(C(=O)Nc2ccc3ccccc3c2)n1,98,70,-4,x,x,x
COc1ccccc1NC(=O)Nc1ccc2c(c1)CCC2,98,x,2,15,x,x
O=C(c1ccco1)N1CCCC(c2nc(-c3ccc(S(=O)(=O)NCc4ccccc4)cc3)no2)C1 (stereo not drawn),102,82,-2,-2,x,x
Fc1ccc(N2CCN(c3nc(-c4ccco4)cc(C(F)(F)F)n3)CC2)cc1,96,102,0,115*,105*,14*
CCCC(C)C(=O)Nc1nc(C)c(-c2csc(Nc3ccccc3OC)n2)s1 (stereo not drawn),103,90,-1,124*,72*,62*
CCCn1c(CNc2ccc(Br)cc2)nc2ccccc21,106,76,4,101*,93*,51*
CCOC(=O)CSc1c(-c2ccc(Cl)cc2)[nH]c2ccccc12,98,119,2,93*,61*,9
CC(=O)C1=C(O)C(=O)N(c2cccc(Br)c2)C1c1ccc(Br)cc1 (stereo not drawn),102,x,0,0,x,x
CCc1ccc2[nH]c3nc(N/N=C/c4ccc(O)cc4O)nnc3c2c1,100,x,1,83*,90*,x
COc1ccccc1-c1cn(-c2ccccc2)c(=S)[nH]1,91,x,0,112*,109*,105*
CS(=O)(=O)c1ccccc1-c1nc(-c2ccc(C(F)(F)F)cc2)no1,96,82,2,-7,x,x
Cc1ccc(-n2cnc3scc(-c4cccs4)c3c2=O)cc1,97,112,0,1,x,x
c1ccc2nc3c(nc2c1)[nH]c1ccccc13,86,116,7,158*,158*,14*
N/C(=N\OC(=O)c1cc(Br)ccc1Cl)c1ccccn1,99,118,2,108*,61*,12*
c1ccc(C2Nc3ccccc3-c3nc4ccccc4n32)nc1 (stereo not drawn),97,86,0,80*,88*,114*
CN(C)Cc1c(O)ccc2[nH]cnc12,182,100,2,2,x,x
SMILES,ABCB6 inh MLPCN,STAT3 activator,FXN GAA850 act,AHR act,AHR act confirm,PXR act counter
CSc1ccc(CCNC(=O)CCc2nnc3ccc(N4CCCCC4)nn23)cc1,96,x,0,-3,x,x
COc1ccc(S(=O)(=O)N2CCc3ccccc32)cc1C(=O)OCc1nnc(-c2ccccc2)o1,93,110,3,1,x,x
C=CCN(CC=C)C(=S)NC(=O)c1ccc(-c2ccccc2)cc1,96,90,1,3,x,x
CCC1(c2ccc(Cl)cc2)NC(=S)N(c2ccccc2)N1 (stereo not drawn),92,101,3,80*,82*,12*
CCc1cccc2c(C(=O)COC(=O)c3ccc([N+](=O)[O-])s3)c[nH]c12,90,98,1,2,x,x
COc1ccc(-c2[nH]ncc2/C=C(\C#N)C(=O)NC2CC2)cc1,91,103,2,29,x,x
Cc1c(/C=N/NC(=O)c2ccc(O)cc2)c2ccccn2c1C(=O)c1ccc(F)cc1,83,112,-3,4,x,x
Cc1ccccc1-c1cc(-c2ccccc2O)n[nH]1,94,126,6,112*,95*,10
CC(=O)NC1CC2CCCC(C1)N2C(=O)Nc1ccc(Cl)cc1 (stereo not drawn),98,x,0,x,x,x
CCC(C)C(=O)Nc1nc(C)c(-c2csc(Nc3cc(OC)ccc3OC)n2)s1 (stereo not drawn),100,82,-1,83*,61*,53*
CCCNC(=O)c1ccccc1NC(=O)c1ccc2c(c1)NC(=O)C(C)S2 (stereo not drawn),96,x,-4,9,x,x
CCOC(=O)C1(C)CCN1C(=O)c1oc2ccccc2c1C (stereo not drawn),101,x,0,x,x,x
Cn1c2ccccc2c(=O)c2cc(C#Cc3cccc(N)c3)ccc21,100,x,0,0,x,x
O=C(Nc1ccc(F)cc1)c1cnc(-c2ccccc2)nc1-c1ccccc1,90,100,-1,124*,53*,81*
Cc1cccc(-n2c(=O)[nH]c3c(C(N)=O)nc(-c4ccccc4Cl)nc32)c1,100,106,1,94*,72*,12*
Cc1cc(Nc2ccccc2)nc(N2CCOCC2)n1,99,101,0,25,x,x
CC[C@@]1(C(=O)OC)N[C@H](CN(C)C(=O)Nc2ccc(Cl)cc2)[C@@H]2C(=O)N(C)C(=O)[C@@H]21,104,x,-2,2,x,x
COc1ccc(-c2nc(CS(=O)(=O)CC(=O)NCCCN3CCOCC3)c(C)o2)cc1,100,x,0,-3,x,x
CCCCCC(=O)Nc1nc(C)c(-c2csc(Nc3ccccc3OC)n2)s1,103,104,0,85*,96*,50*
Cn1cc(-c2nc3ccccc3[nH]2)c2ccccc21,100,92,0,138*,122*,64*
CC(=O)c1cccc(NC(=S)N2CCc3ccccc32)c1,106,x,3,86*,107*,60*
O=C(Nc1cccc(-c2nc3cccnc3s2)c1)c1ccco1,97,96,3,41,x,x
Cc1c(C(=O)Nc2ccc(Br)cc2)cnn1C,100,116,3,120*,136*,23*
COc1ccc2sc(-c3ccc(SC)cc3)c(C#CCO)c2c1,98,x,1,85*,90*,34*
C[C@H](NC(=O)[C@@H]1CSC2c3ccccc3C(=O)N21)C(=O)NCCc1ccccc1 (stereo partly drawn),103,x,2,124*,107*,59*
Nc1[nH]n2c(=O)c3c(nc2c1N=Nc1ccccc1)CCCC3,108,89,0,11,x,x
Brc1ccccc1/C=N/Nc1ccc2ccccc2n1,99,128,4,94*,131*,14*
O=c1c[n+]([O-])c2ccccc2n1OCc1c(F)cccc1F,158,92,1,80*,92*,43*
Cc1nc(C(F)(F)F)ccc1C(=O)N1CCCCC1,98,x,1,2,x,x

# Screening results as filed in PubChem.
